Compounds with a hit are over-represented: about 4% of the library has one in this group of screens.
Pf gamet viab – kills late stage P. falciparum gametocytes. P. falciparum stage V gametocytes, ATP luminescence, 24 h. inhibition, % at 10.9 µM. 0.065% of 150,000 active. AID 743093;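 active = inhibition above the mean plus 3 SD of compounds within the control limits, set per campaign, cut at about 38% in these data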;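 note: 0% = DMSO wells and 100% = medium only without gametocytes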
Cl transport mod – modulators of human KCC2 chloride dependent transport | Q9H2X9 | KCC2 cells, thallium flux FluoZin-2 fluorescence | B-score of Tl+ flux slope (higher = more flux/activation; lower = inhibition) at 10 µM | 2.2% of 190,000 active | AID 1456;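 active = thallium flux slope and its plate-corrected score both differing from the plate sample mean at a set confidence after two filtering rounds, in either direction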;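 note: slope of fluorescence scaled to starting intensity during 10 to 20 s after thallium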
Target sequence (Q9H2X9 whole entry, looked up): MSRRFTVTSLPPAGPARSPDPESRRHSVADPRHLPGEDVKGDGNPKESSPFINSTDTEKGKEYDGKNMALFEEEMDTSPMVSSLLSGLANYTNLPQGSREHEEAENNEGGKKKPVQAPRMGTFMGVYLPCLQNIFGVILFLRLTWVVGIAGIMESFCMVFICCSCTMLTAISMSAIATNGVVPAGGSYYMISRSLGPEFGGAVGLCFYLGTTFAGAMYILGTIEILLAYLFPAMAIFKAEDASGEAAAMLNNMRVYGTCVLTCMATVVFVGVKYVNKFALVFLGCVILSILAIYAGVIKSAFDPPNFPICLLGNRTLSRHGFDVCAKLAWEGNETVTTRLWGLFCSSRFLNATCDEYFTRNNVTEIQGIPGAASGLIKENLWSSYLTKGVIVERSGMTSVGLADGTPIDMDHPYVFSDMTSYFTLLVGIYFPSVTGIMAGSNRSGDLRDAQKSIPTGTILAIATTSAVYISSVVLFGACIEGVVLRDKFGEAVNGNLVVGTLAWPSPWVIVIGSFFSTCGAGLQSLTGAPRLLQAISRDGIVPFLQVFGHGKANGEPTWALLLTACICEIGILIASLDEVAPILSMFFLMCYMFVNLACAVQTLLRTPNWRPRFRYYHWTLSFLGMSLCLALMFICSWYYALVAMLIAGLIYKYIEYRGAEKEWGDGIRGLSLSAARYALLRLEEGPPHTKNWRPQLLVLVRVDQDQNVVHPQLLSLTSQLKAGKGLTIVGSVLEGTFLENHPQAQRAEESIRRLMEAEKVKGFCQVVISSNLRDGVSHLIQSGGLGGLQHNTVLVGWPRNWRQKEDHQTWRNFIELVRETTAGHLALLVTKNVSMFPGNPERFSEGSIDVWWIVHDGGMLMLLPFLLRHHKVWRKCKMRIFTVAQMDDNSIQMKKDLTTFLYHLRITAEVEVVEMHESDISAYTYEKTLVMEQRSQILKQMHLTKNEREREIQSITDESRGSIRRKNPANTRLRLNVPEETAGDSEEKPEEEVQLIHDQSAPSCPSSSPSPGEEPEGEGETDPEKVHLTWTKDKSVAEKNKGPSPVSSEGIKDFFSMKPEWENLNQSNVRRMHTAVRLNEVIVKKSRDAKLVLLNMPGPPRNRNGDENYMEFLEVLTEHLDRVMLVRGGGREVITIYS
MT stabilize HCS – microtubule stabilization, imaging screen; HeLa tubulin immunostaining HCS, 24 h; share of cells brighter than vehicle mean+2SD; % tubulin-high responders, % at 10 µM; 0.83% of 200,000 active;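 active = plate Z-score above 3 for both tubulin-high and condensed-nucleus cell shares, with cell loss under 80%, at 10 µM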;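 note: anti alpha tubulin signal scored within the nucleus-defined area of each cell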
WT yeast gro inh – growth inhibition of WT yeast, mitochondrial fusion screen | mitochondrial fusion phenotypic screen, WT strain | inhibition, % at 10 µM | 2.1% of 190,000 active; in the data active = inhibition above about 58%; tested in S. cerevisiae
bCat nuc transl – alters nuclear translocation of beta-catenin in HeLa cells; immunofluorescence imaging; nuclear translocation activity, % at 5 µM; 0.3% of 190,000 active;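 active = nuclear translocation activity above 50% at 5 µM, with a well cell count of 50 or more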;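 note: per-cell ratio of nuclear to cytoplasmic median beta-catenin stain intensity; plate controls were DMSO negative control for no effect and GSK-3 inhibitor IX positive control for full effect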
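System: HeLa cells, endogenous beta-catenin; compound dosing: 5 µM primary single dose, 0.1% DMSO, 0.02–20 µM confirmation series; incubation: 24 h compound exposure at 37°C, 5% CO2; signal: beta-catenin immunofluorescence imaging with DAPI; evaluation: % activation, nuclear-to-cytoplasmic median beta-catenin signal ratio per cell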
* marks the source's active call; other numbers are inactive results.

COc1ccc(/C=C2\SC(N3CCc4ccccc4C3)=NC2=O)cc1 was read as Pf gamet viab 15.9, Cl transport mod -0.0808, MT stabilize HCS 1.0, WT yeast gro inh 62.3* and bCat nuc transl 3.4.
`CCOCCCNS(=O)(=O)c1ccc(NC(=O)Cc2c(F)cccc2Cl)cc1` gave Pf gamet viab -5.5, MT stabilize HCS 3.9, WT yeast gro inh 6.1 and bCat nuc transl 2.3.
For CNC(=S)N(Cc1ccc(Cl)cc1)Cc1cccs1 the results were Pf gamet viab 4.1, Cl transport mod -1.54 and bCat nuc transl -3.7.
For CCOC(=O)c1c(NC(=O)CSc2nnc(-c3ccncc3)n2Cc2ccco2)sc(C)c1C the results were MT stabilize HCS 1.1, WT yeast gro inh 31.1 and bCat nuc transl -3.9.
`O=C(O)c1ccc2c(c1)OCCO2` gave Cl transport mod -0.61, MT stabilize HCS 1.5, WT yeast gro inh -6.0 and bCat nuc transl -3.2.
Cn1cc(/C=C2\SC(=S)N(NC(=O)c3ccccc3Cl)C2=O)c2ccccc21 was read as Pf gamet viab 3.4, Cl transport mod -5.29*, MT stabilize HCS 1.5, WT yeast gro inh -1.7 and bCat nuc transl 0.6.
Cc1ccc(NC(=S)Nc2ccc(C(C)C)cc2)cc1S(=O)(=O)N1CCCCCC1 was read as Pf gamet viab 16.4, Cl transport mod 0.542, MT stabilize HCS 2.8, WT yeast gro inh 65.8* and bCat nuc transl -3.9.
`C/C(=N\NC(=O)c1ccc2c(c1)OCO2)c1ccc(O)cc1` gave Pf gamet viab -5.7, Cl transport mod -0.473 and bCat nuc transl 0.4.
`O=C(N/N=C\c1cccc(Cl)c1)c1n[nH]c2c1CCCC2` gave Pf gamet viab 3.0, Cl transport mod -0.0707, MT stabilize HCS 4.7, WT yeast gro inh -16.7 and bCat nuc transl -1.5.
`CCc1ccc(-c2nc(CN3CCC(C(=O)N4CCN(c5ccccc5)CC4)CC3)c(C)o2)cc1` gave Pf gamet viab -65.7, Cl transport mod 2.02*, MT stabilize HCS 5.3, WT yeast gro inh 66.1* and bCat nuc transl -3.8.
Cc1ccc(C)c(N2CCN(C(=O)c3cc4sccc4n3C)CC2)c1 was read as Pf gamet viab -14.3, Cl transport mod -0.201, MT stabilize HCS 3.3, WT yeast gro inh 8.7 and bCat nuc transl 2.8.
For Cn1cccc1/C=N/NC(=O)c1cccc(OC(F)(F)C(F)F)c1 the results were Pf gamet viab -5.1, Cl transport mod 0.0739, MT stabilize HCS 3.5, WT yeast gro inh 9.1 and bCat nuc transl 2.0.
Screening COC(=O)c1c(NC(=S)Nc2ccc(F)cc2[N+](=O)[O-])sc2c1CCCCC2 returned Pf gamet viab -3.3, Cl transport mod 20.2*, MT stabilize HCS 5.9, WT yeast gro inh -13.3 and bCat nuc transl 3.3.
`O=C(c1cccs1)N1N=C(c2ccccc2)CC1c1ccccc1` (stereo unspecified) gave MT stabilize HCS 4.0, WT yeast gro inh 66.9* and bCat nuc transl -1.0.
`O=S(=O)(c1ccccc1)N1N=C(c2ccccc2)CC1c1ccccc1` (stereo unspecified) gave Pf gamet viab -9.3, Cl transport mod 0.0481, MT stabilize HCS 2.3, WT yeast gro inh 80.2* and bCat nuc transl 1.0.
`O=C(Nc1nc(-c2cccs2)cs1)c1ccc(Cl)cc1` gave Pf gamet viab -8.0, MT stabilize HCS 1.2, WT yeast gro inh 67.0* and bCat nuc transl -1.7.
`COc1ccc(OC)c(C(C)NC(=O)c2ccco2)c1` (stereo unspecified) gave MT stabilize HCS 25.9*, WT yeast gro inh 4.7 and bCat nuc transl 2.7.
Screening CC1=NN(c2ccccc2)C(=O)/C1=C\c1cc(C)n(C)c1C returned Pf gamet viab 14.4, Cl transport mod -0.0201 and bCat nuc transl -0.6.
For COC(=O)C1=C(C(=O)OC)[C@]2([C@@H]3CCCCN[C@@H](Cc4ccccc4)C(=O)N3Cc3ccccc3)C=C[C@H]1O2 the results were Pf gamet viab -20.1.
`Cc1nc(Nc2ccccc2)sc1-c1ccccc1` gave Pf gamet viab -4.9, Cl transport mod 0.644, MT stabilize HCS 3.0, WT yeast gro inh 64.1* and bCat nuc transl -1.0.
Screening Cc1ccc(-c2nc(Nc3cccc(C)c3)sc2CC(=O)O)cc1 returned Cl transport mod -4.19*, MT stabilize HCS 7.0, WT yeast gro inh 23.5 and bCat nuc transl 0.0.
For CCOC(=O)c1c(NC(=S)NC)sc2c1CC(C)(C)SC2 the results were Pf gamet viab 20.9, Cl transport mod 37*, MT stabilize HCS 9.2, WT yeast gro inh 5.4 and bCat nuc transl -0.2.
Screening COc1ccc(NC(=S)Nc2ccc(OCc3ccccc3)cc2)c(OC)c1 returned Pf gamet viab -11.9, Cl transport mod -1.78, MT stabilize HCS 2.6, WT yeast gro inh 67.4* and bCat nuc transl -3.0.
Screening COc1ccc(NC(=O)COC(=O)c2c3c(nc4ccccc24)CCCC3)cc1Cl returned Pf gamet viab -0.7, Cl transport mod 0.0886, MT stabilize HCS 4.4, WT yeast gro inh 63.3* and bCat nuc transl -2.6.
Screening Cc1[nH]n2c(=O)c3c(nc2c1-c1ccccc1)CCC3 returned Pf gamet viab -25.5, Cl transport mod -0.543, MT stabilize HCS 1.7 and WT yeast gro inh 5.5.
Screening Cc1nc(N)sc1N=Nc1ccc(Br)cc1 returned Pf gamet viab -19.1, Cl transport mod 0.849, MT stabilize HCS 3.1, WT yeast gro inh 66.3* and bCat nuc transl -8.1.
c1ccc2c(c1)OCC(c1csc3ncnc(N4CCCCC4)c13)O2 (stereo unspecified) was read as Cl transport mod 0.0205, MT stabilize HCS 2.3, WT yeast gro inh 36.2 and bCat nuc transl -5.2.
Screening COC(=O)C1=C(C)N(CCc2cc(OC)c(OC)c(OC)c2)C(=O)N[C@H]1c1ccccc1 returned Pf gamet viab 20.6.
CC(=O)c1nc(-c2ccccc2)sc1C was read as Pf gamet viab 2.4, Cl transport mod -0.537, MT stabilize HCS 2.6, WT yeast gro inh -35.5 and bCat nuc transl 1.1.
For CCOc1ccc(CC(=NCCc2ccccc2)C2=C(O)CC(C)(C)CC2=O)cc1OCC the results were Pf gamet viab -5.5, Cl transport mod -0.672, MT stabilize HCS 4.0, WT yeast gro inh 21.3 and bCat nuc transl -2.1.
Cc1cc(/C=N/n2cnnc2)c(C)n1-c1ccc(OCc2ccc(Cl)cc2)cc1 was read as Cl transport mod 0.0664, MT stabilize HCS 0.5 and WT yeast gro inh 65.8*.
For COc1ccc(CNC(=S)Nc2cc(C)ccc2C)cc1 the results were Cl transport mod -1.05, MT stabilize HCS 2.0, WT yeast gro inh 46.5 and bCat nuc transl -0.5.
For O=C(Nc1ccc(N2CCCCCC2)cc1)c1ccccc1Cl the results were Cl transport mod -0.321, MT stabilize HCS 11.4*, WT yeast gro inh 23.1 and bCat nuc transl 32.2.
COc1ccc(CCn2nnnc2C(C(C)C)N2CCN(c3ncccn3)CC2)cc1OC (stereo unspecified) was read as Cl transport mod -0.538, MT stabilize HCS 6.1, WT yeast gro inh 61.8* and bCat nuc transl 0.8.
COc1ccc(/C=N/OC(=O)Nc2ccccc2OC)cc1 was read as Pf gamet viab 16.1, Cl transport mod -2.02, MT stabilize HCS 18.9*, WT yeast gro inh 11.0 and bCat nuc transl -0.7.
For COC(=O)Cn1c(SCc2ccccc2)nc2ccccc21 the results were Pf gamet viab 25.8, Cl transport mod -1.14, MT stabilize HCS 1.0 and WT yeast gro inh 26.6.
Screening S=C(Nc1ccc(Br)cc1Cl)NN1CCOCC1 returned Pf gamet viab 29.0, Cl transport mod -0.169, MT stabilize HCS 5.9, WT yeast gro inh 8.2 and bCat nuc transl 0.9.
